A short description of data set [1]: Serum biochemical parameters during NNK lung cancer induction. The format is in vivo, Sprague-Dawley rats. The essentials:
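NNK was given to Sprague-Dawley rats (200–250 g) as […]. Tail-vein blood was clotted 30 min at RT, spun 20 min at 1200 rpm, and serum stored at −80 °C. TBARS: TCA/TBA/HCl at 95 °C for 15 min, […]. SOD: epinephrine in carbonate buffer pH 9.2, A295, reported as units/mg protein.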

A short description of data set [2]: Pharmacokinetic study. Conditions: for Cmax / MRT / Tmax / half-life: Sprague-Dawley, rat, inhaled or intranasal, 3.5 mg/kg; for Frel: relative to silibinin solution; for AUCtotal / CL: silibinin 3.5 mg/kg, NPs 2.5 mg/kg by microspray aerosolizer. The class given is in vivo, Sprague-Dawley rats.
For data set [3] the following is noted: cited from earlier work.
Data set [4] in a line: Toxicity experiment. The format is in vivo, Sprague-Dawley rats. Conditions: daily for 2 weeks; SB 3.5 mg/kg, NPs 2.5 mg/kg. The essentials: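 Sprague-Dawley rats, n = 6 per group, were dosed daily for 2 weeks with free test compound (3.5 mg/kg), folate-conjugated nanoparticles (2.5 mg/kg), or saline via the caudal vein. Food and water were given freely. After 2 weeks, rats were sacrificed and lungs, liver, kidneys and spleen were weighed. Body-weight gain was recorded, and the organ index (mg/g) was calculated from organ weights.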

Results on two molecules are retold here after publication PMC10918659 (ACS Omega, 2024).

Like-named read-outs stand apart in the source and are kept apart here.

Usually Cmax stands for the highest concentration seen after dosing. A word on the MRT: it is a mean duration of stay, worked out from the concentration-time curve. The term Tmax denotes the time at which the peak concentration occurs. The half-life is how long it takes for the measured level to halve.

Consider `CN(CCCC(=O)c1cccnc1)N=O` [NNK, 4-(methylnitrosamino)-1-(3-pyridyl)-1-butanone], for which the “increase of MDA content in sera vs control” value was determined as 4.21% in data set [1] (2 months), 21.4% in data set [1] (3 months) and 35.16% in data set [1] (4 months). Besides, the “reduction of SOD activity vs control” value in data set [1] (2 months) came to 10.437%; in data set [1] (3 months), 29.16%; in data set [1] (4 months), 45.21%.

As to `COc1cc(C2Oc3cc([C@H]4Oc5cc(O)cc(O)c5C(=O)[C@@H]4O)ccc3OC2CO)ccc1O` (stereo partly drawn) [silibinin], in data set [2] (lung), the highest level (Cmax) was 32500 ± 25800 ng/mL, the mean residence time MRT turned out to be 3.88 ± 0.87 h, the Tmax amounted to 1 ± 2.21 h and the half-life was 4.3 ± 0.58 h. Besides, in data set [2] (plasma), the peak concentration (Cmax) was 23600 ± 13200 ng/mL, the MRT is 4.25 ± 1.05 h, the Tmax stood at 1 ± 2.21 h and the half-life is 8.9 ± 1.25 h. Also, the “time to reach peak” value in data set [2] (plasma) is given as 1 h. In data set [2] (lung kinetics), this molecule had a Frel of 1, an AUCtotal of 745.2 ± 102.5 µg·h/mL and a CL of 0.57 ± 1.02 h⁻¹. In addition, the “time to reach peak” value in data set [2] (lungs) came out at 1 h. Also, in data set [2] (plasma kinetics), the Frel was determined as 1, the AUCtotal is 978.5 ± 118.52 µg·h/mL and the CL amounted to 0.87 ± 0.89 h⁻¹. Further, in data set [3] (after oral administration), the time of peak concentration (Tmax) was 2 to 4 h and the half-life is given as 6 h. Further, in data set [3] (conventional silibinin), the “oral rate of absorption” value is on record as 23–47%. Besides, in data set [4], the increment in weight amounted to 29.85 ± 3.21 g, the kidney organ index was 3.78 mg/g, the liver organ index is recorded as 39.52 mg/g and the lung organ index is reported as 6.27 mg/g. In data set [4], the spleen organ index worked out at 7.42 mg/g.
